# Screening results: PubChem, Broad Institute
# FN deposition inh = inhibitors of fibronectin matrix deposition, primary screen, AH1F cells, Alexa488-fibronectin fluorescence, plate reader; AH1F fibroblasts, overnight; inhibition, % at 12.6 µM; 0.086% of 350,000 active; AID 743247, 2014;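 active = mean inhibition across replicates of 30% or more, regardless of how many single replicates reach that level; inconclusive = mean under 30% yet at least half of replicates reach 30%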;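 note: positive control wells lacked labelled fibronectin entirely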
#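 Assay system: AH1F fibroblasts assembling fluorescent fibronectin matrix; Amount: 10000 AH1F cells per well; Buffer or medium: DMEM, 2% serum; Probe or stimulus: Alexa488-fibronectin, 24 nM final in well; Doses: single compound dose, delivered by pin transfer; Incubation: 1 h adhesion, overnight exposure; Measured by: fluorescence 485/525 nm; Read-out: fibronectin deposition inhibition.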
# MLL AF4-AF9 inh = inhibitors of AF4 peptide binding to AF9, primary screen, biochemical, AlphaScreen, biotin-AF4 peptide, FLAG-AF9, single point. inhibition, % at 10 µM. AID 651704, 2012. 0.47% of 350,000 active. Protein AF-9 (Homo sapiens), P42568;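 active = every replicate reaching a set inhibition limit, whatever the replicate mean, cut at about 25% in these data; inconclusive = mean inhibition reaches that limit but some replicates miss it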;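 note: 0% = plate neutral control median and 100% = total signal loss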
# RAD52 anneal inh = RAD52 DNA annealing inhibitors, primary screen, biochemical, FRET, single point, set 2 | inhibition, % at 18.7 µM | recombinant RAD52 DNA annealing, FRET fluorescence | 0.46% of 360,000 active | AID 651710, 2012;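 active = every replicate showing at least 50% inhibition; inconclusive = mean inhibition at least 50% but not in every replicate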
# Target sequence (P43351 whole entry, looked up): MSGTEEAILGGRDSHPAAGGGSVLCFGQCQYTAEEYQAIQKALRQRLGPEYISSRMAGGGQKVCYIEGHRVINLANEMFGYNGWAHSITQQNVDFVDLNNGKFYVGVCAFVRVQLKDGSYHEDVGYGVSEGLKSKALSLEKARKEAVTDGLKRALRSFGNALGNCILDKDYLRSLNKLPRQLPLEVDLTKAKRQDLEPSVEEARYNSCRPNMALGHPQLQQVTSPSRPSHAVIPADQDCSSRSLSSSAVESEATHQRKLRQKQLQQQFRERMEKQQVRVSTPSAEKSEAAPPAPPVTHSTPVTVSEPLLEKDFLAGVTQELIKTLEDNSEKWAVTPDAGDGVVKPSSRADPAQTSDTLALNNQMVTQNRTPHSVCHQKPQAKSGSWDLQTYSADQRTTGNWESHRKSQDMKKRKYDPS
# Glyco luc inh = increase of ERlucT glycosylation luciferase signal, primary screen, N-linked glycosylation inhibitor project, D54 ERlucT cells, luminescence, set 2. D54 ERlucT glycosylation luciferase reporter, 24 h; percent of 100 nM tunicamycin response. reporter increase, % at 12.5 µM. 0.23% of 360,000 active. AID 588692, 2011;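 active = mean luciferase reporter signal, scaled so untreated is 0 and the glycosylation-blocking control 100, at or above a set limit in every replicate; inconclusive = mean reaches the limit but not every replicate does; inactive = mean below the limit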;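 note: luciferase carries N-glycosylation sites so blocking glycosylation raises the light; 0% = median of neutral control wells and 100% = median of 100 nM tunicamycin wells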
# RAD54 branch = inhibitors of human RAD54 branch migration, primary screen, biochemical, fluorescence, single point. DNA repair and recombination protein RAD54-like (Homo sapiens), Q92698. RAD54 Holliday junction branch migration, FAM/BHQ fluorescence. inhibition, % at 10.4 µM. 0.14% of 360,000 active;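 active = mean normalized replicate activity at least 40 and at least half of replicates scoring 40 or more; inconclusive = only one of the two criteria met; inactive = mean below 40 and under half of replicates reaching 40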;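 note: 0% = median of neutral control wells and 100% = median of positive control wells; inhibitors cause a drop in the FAM fluorescence signal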
# RAD52 DNA ctr = DNA-binding compounds via dye displacement, dose response, artefact control for RAD52 inhibitor project, biochemical, fluorescence polarization, cherry-pick; shares compounds with RAD52 anneal inh; Salmon sperm DNA/acridine orange FP displacement; AC50, µM; 8% of 1,000 active;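 active = fitted half-maximal concentration for signal loss at or below twice the highest dose tested, in every separate run, actives reach about 64 µM in these data; inconclusive = runs disagree, or flat partial signal loss, or poor fit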
# Numbers without * were called inactive; i = inactive; ? = inconclusive; nt = not tested or not shown. Most compounds without a hit are left out; they make up all but 0.92% or so of the library.
SMILES,FN deposition inh,MLL AF4-AF9 inh,RAD52 anneal inh,Glyco luc inh,RAD54 branch,RAD52 DNA ctr
C#CCOCCOCCOCCNc1nc(N2CCN(C(=O)[C@H]([C@@H](C)CC)n3cc([C@@H](N)CO)nn3)CC2)nc(N2CCN(C(=O)[C@H](CCCCN)n3cc([C@@H](N)C(C)CC)nn3)CC2)n1 (some centres undefined),2,17,57*,0,-12,i
C#CCOCCOCCOCCNc1nc(N2CCN(C(=O)[C@H]([C@@H](C)CC)n3cc(CCCCN)nn3)CC2)nc(N2CCN(C(=O)[C@H](CCCCN)n3cc(CCCC)nn3)CC2)n1,-9,13,54*,1,0,i
Cc1ccc(-c2n[nH]c(S(C)(=O)=O)c2C#N)cc1,1,nt,-6,2,nt,nt
C/C(=N\NC(=O)c1c(Cl)c(C)nn1C)c1ccc(NC(=O)C2CCC2)cc1,0,-1,5,20,-3,nt
COc1ccc2c3c(n(C)c2c1)[C@@H](CO)N(C(=O)C1CC1)CC31CN(Cc2cccc(F)c2)C1,nt,nt,17,nt,nt,nt
O=C(CCc1ccccc1)NC(=S)Nc1cccc(C(=O)O)c1,-4,-1,-3,-2,3,nt
O=C(C[C@@H]1C[C@H]2c3cc(NC(=O)NC4CCCCC4)ccc3O[C@H]2[C@@H](CO)O1)NC1CCCC1,1,nt,nt,nt,nt,nt
FC(F)(F)c1cc(CCN2CCNC[C@H]2Cc2cccc3ccccc23)cc(C(F)(F)F)c1,0,4,60*,-2,16,i
C[C@H](CO)N1C[C@H](C)[C@@H](CN(C)CC2CC2)Oc2c(NC(=O)NC3CCCCC3)cccc2C1=O,nt,3,8,nt,1,nt
O=C(Nc1ccc(CN2CCOCC2)cc1)c1ccc(-c2ccc(Br)cc2)o1,nt,16,51*,3,2,i
CC(C)c1ccc(NC(=O)C(c2ccccc2)N2CC(=O)Nc3ccccc32)cc1 (centres undefined),-3,1,62*,-2,7,i
CC(CC(=O)c1ccc(F)cc1)N1CCN(c2ccccc2)CC1 (centres undefined),7,24,80*,2,nt,i
COc1cccc(-c2nn(C)c3sc(C(=O)NCc4ccco4)cc23)c1,2,nt,nt,19,11,nt
Nc1ccc(CCn2ccnc2)cc1,1,11,51*,4,4,i
C[C@@H]1CN([C@@H](C)CO)C(=O)Cc2cc(NS(=O)(=O)c3ccccc3)ccc2O[C@@H]1CN(C)Cc1ccc(Cl)c(Cl)c1,nt,-1,-15,nt,1,nt
O=C(C1CCCC1)N1CCC(CC2CC(c3ccc(Cl)cc3)=NO2)(C(=O)NCC2CCCCC2)CC1 (centres undefined),0,1,99*,-2,1,i
Cc1ccc(SCCc2cc[n+](CC(=O)c3ccccc3)cc2)cc1,nt,10,54*,4,nt,i
CN(C1CCCCC1)S(=O)(=O)c1ccc(C(=O)Nc2sc3c(c2C(N)=O)CC(C)(C)NC3(C)C)cc1,-5,-2,78*,-3,4,i
C#CCOCCOCCOCCNc1nc(N2CCN(C(=O)[C@H](CCCCN)n3cc(CN)nn3)CC2)nc(N2CCN(C(=O)[C@H](CCCCN)n3cc([C@@H](N)[C@H](C)CC)nn3)CC2)n1,-15,64*,72*,1,79*,37µM*
CCN(CC)CCN(Cc1cc2cc3c(cc2[nH]c1=O)OCO3)C(=S)NCCCN(C)C,5,6,35,1,27,nt
COc1ccc(N/C(N)=N/c2nc(C)cc(C)n2)cc1,0,-2,-3,6,6,nt
C[C@@H]1CN([C@@H](C)CO)C(=O)c2cc(C#Cc3ccc(F)cc3)cnc2O[C@@H]1CN(C)C(=O)Nc1ccc(F)cc1,nt,0,-9,nt,6,nt
Cc1ccc(C(=O)O/N=C/c2c(C(F)(F)F)nn(C)c2Sc2ccc(Cl)cc2)cc1,nt,nt,nt,0,6,nt
CN(C)CCCN(C(=O)c1ccco1)c1nc2cc3c(cc2s1)OCO3,-1,4,54*,6,41,i
C[C@H](CO)N1C[C@H](C)[C@H](CN(C)Cc2ccncc2)Oc2cc(C#CC(C)(C)O)ccc2S1(=O)=O,-2,-2,4,nt,-6,nt
SMILES,FN deposition inh,MLL AF4-AF9 inh,RAD52 anneal inh,Glyco luc inh,RAD54 branch,RAD52 DNA ctr
Cc1noc(C)c1NC(=O)Nc1ccc2c(c1)CC(=O)N([C@@H](C)CO)C[C@@H](C)[C@H](CN(C)C(=O)Nc1ccc3c(c1)OCO3)O2,nt,3,17,nt,1,nt
COc1ccc2sc(N(CCCN(C)C)C(=O)c3ccc(S(=O)(=O)N4CCCc5ccccc54)cc3)nc2c1,nt,31*,77*,-8,2,i
CCc1cccc2c1Sc1ccccc1CC2N1CCNCC1 (centres undefined),3,15,55*,-5,nt,i
C[C@@H]1CN([C@@H](C)CO)C(=O)CCCn2cc(nn2)CO[C@@H]1CN(C)C(=O)Nc1ccc(N2CCN(C)CC2)cc1,-7,7,42,nt,1,nt
CN1CCN(CCCN2c3ccccc3Sc3ccc(Cl)cc32)CC1,-6,36*,79*,1,13,i
CC[N+](CC)(CC)CCCCOc1ccc2c(c1)C(=O)c1cc(OCCCC[N+](CC)(CC)CC)ccc1-2,4,0,102*,1,99*,21µM*
O=C(Nc1nnc(COc2ccc(Br)cc2)s1)c1ccco1,-3,-2,-11,1,-6,nt
COc1ccc(CN(C)C[C@H]2OCCCC[C@H](C)Oc3ccc(NC(=O)Cc4ccccc4)cc3C(=O)N([C@@H](C)CO)C[C@@H]2C)cc1,nt,nt,nt,nt,3,nt
C[C@H]1CN([C@@H](C)CO)S(=O)(=O)c2ccc(Br)cc2O[C@H]1CN(C)S(=O)(=O)c1ccc(F)cc1,23,2,13,nt,11,nt
CO[C@@H]1CN(C)C(=O)c2cc(NC(=O)C3CC3)ccc2OC[C@@H](C)N(CC2CCOCC2)C[C@H]1C,-12,-7,17,nt,-4,nt
COc1ccccc1CNC(=O)C[C@@H]1C[C@@H]2c3cc(NC(=O)Nc4ccc(C(F)(F)F)cc4)ccc3O[C@@H]2[C@@H](CO)O1,-29,nt,nt,nt,nt,nt
Cc1ccccc1OCC(O)CNC1CCC(NCC(O)COc2ccccc2C)CC1 (centres undefined),8,21,-15,-17,22,i
CN(C)c1cccc2cccc(N(C)C)c12,1,nt,93*,4,-4,i
CCN(CC)CCOC(=O)c1ccc(N=CC2=C(O)CC(C)(C)CC2=O)cc1,-6,-9,71*,-2,nt,i
NC(=NCc1ccccc1)NN=Cc1ccnc2ccccc12,-23,27*,64*,2,nt,i
CSc1nc(NCC(C)C)c2c3c(sc2n1)CN(C)CC3,nt,nt,nt,-2,21,nt
CC(=O)N(CCN(C)C)c1nc2cc3c(cc2s1)OCCO3,7,8,55*,1,38,i
